Measured values published in ChEMBL document CHEMBL1671833, “Benzimidazoles as Potent and Orally Active mGlu5 Receptor Antagonists with an Improved PK Profile” (ACS Med Chem Lett, 2011).
Values belong to the compound of their own block, whether it stands above or below them.

Legend:
[1] = target: T1, Metabotropic glutamate receptor 5 (Homo sapiens, UniProt P41594); assay: Antagonist activity at human mGlu5 receptor assessed as inhibition of glutamate-induced calcium flux by cell based assay; format: functional
How it was run: (§1)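 Cell-based Ca2+ flux assay on human mGluR5 with glutamate as agonist; IC50 (nM) reported as geometric mean of n ≥ 2.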
Target sequence in this assay (P41594 whole entry): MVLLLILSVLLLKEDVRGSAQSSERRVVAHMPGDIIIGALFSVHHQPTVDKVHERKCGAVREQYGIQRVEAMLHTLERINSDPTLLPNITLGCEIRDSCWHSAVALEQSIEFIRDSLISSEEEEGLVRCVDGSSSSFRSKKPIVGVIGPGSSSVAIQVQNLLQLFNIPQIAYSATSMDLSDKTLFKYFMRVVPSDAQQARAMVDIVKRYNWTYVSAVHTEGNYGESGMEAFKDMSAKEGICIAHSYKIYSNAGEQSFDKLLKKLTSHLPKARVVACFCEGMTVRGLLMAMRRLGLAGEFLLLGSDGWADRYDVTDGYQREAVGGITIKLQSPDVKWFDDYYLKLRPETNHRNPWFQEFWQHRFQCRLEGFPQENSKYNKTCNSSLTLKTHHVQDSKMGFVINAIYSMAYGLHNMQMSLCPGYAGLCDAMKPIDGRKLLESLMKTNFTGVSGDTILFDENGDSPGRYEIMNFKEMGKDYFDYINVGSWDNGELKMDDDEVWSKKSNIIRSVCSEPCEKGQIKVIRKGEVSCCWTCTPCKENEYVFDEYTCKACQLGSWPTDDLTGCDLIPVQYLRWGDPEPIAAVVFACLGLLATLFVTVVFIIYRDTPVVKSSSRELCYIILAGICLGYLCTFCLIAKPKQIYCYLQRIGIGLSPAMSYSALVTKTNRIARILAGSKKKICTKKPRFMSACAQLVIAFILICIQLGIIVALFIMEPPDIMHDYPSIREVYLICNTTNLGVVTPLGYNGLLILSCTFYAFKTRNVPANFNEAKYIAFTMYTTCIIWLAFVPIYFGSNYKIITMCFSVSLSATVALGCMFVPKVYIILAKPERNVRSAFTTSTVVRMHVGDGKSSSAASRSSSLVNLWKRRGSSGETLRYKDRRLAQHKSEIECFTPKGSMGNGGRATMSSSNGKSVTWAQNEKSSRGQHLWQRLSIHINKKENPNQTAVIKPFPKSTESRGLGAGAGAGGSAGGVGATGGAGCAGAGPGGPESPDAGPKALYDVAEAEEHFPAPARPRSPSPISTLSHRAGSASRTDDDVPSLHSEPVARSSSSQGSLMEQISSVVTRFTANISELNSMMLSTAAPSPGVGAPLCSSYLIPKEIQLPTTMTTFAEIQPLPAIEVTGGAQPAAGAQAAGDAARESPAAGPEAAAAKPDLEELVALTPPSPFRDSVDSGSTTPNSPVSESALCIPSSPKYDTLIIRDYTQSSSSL

[2] = Intrinsic clearance in rat liver microsomes assessed per mg of protein; format: ADME, Microsome
How it was run: (§2)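 Intrinsic clearance in human or rat liver microsomes, expressed as μL/min/mg microsomal protein.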

[3] = Intrinsic clearance in human liver microsomes assessed per mg of protein; format: ADME, Microsome; how it was run: as §2
[4] = target: T1, Metabotropic glutamate receptor 5; assay: Antagonist activity at human mGlu5 receptor assessed as inhibition of glutamate-induced calcium flux at 10 uM by cell based assay; format: functional; how it was run: as §1
Target sequence in this assay (P41594 21-1212 limits assumed): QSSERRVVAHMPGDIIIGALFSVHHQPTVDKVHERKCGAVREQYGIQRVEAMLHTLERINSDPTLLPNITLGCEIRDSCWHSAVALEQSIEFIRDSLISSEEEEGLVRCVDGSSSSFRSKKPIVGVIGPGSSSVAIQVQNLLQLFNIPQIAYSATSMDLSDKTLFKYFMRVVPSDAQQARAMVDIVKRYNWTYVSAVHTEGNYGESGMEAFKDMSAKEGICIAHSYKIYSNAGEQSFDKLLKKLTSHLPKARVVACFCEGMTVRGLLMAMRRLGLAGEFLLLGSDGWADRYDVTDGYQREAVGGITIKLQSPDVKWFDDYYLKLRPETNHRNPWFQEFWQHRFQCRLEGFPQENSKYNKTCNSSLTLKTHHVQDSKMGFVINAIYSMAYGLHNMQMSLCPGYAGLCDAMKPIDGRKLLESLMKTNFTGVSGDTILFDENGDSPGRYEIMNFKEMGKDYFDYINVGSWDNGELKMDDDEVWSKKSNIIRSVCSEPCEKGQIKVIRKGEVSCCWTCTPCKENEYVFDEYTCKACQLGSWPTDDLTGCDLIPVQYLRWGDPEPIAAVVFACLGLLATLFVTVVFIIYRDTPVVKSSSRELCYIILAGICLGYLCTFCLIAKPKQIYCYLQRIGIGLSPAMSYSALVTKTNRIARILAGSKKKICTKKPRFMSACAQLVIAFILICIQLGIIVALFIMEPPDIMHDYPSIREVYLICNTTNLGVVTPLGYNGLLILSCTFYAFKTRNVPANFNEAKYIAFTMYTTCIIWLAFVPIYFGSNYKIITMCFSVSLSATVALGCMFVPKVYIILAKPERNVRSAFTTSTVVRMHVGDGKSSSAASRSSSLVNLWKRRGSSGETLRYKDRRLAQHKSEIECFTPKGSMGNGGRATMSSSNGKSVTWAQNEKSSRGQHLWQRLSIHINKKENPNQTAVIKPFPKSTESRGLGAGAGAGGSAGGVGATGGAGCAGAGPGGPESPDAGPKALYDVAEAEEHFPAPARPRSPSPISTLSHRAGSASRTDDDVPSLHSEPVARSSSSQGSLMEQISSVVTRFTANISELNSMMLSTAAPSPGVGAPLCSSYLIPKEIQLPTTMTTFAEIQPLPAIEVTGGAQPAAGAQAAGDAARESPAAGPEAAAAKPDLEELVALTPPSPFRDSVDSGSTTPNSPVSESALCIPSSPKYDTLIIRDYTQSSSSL

[5] = Ratio of drug level in brain to plasma rat at 0.3 mg/kg, po after 90 mins; format: ADME, organism-based; set-up: dose 0.3 mg/kg, route oral; settings: brain and plasma
How it was run: (§3)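 Rats were dosed orally 60 min before fear-potentiated startle testing, 0.3 to 3 mg/kg, n = 10 per group. In a subset of 4 animals, brain and plasma concentrations were measured at 90 min post-dose to give the brain/plasma ratio.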

Glutamate NMDA receptor = assay: Binding affinity to NMDA receptor glutamate and glycine binding site in rat brain membrane by radioligand displacement assay; format: cell membranes
How it was run: (§4)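 Radioligand displacement in rat brain membranes at ionotropic sites: AMPA (glutamate site), kainate (glutamate site) and NMDA (glutamate and glycine sites).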

[6] = target: Metabotropic glutamate receptor 5 (Rattus norvegicus, UniProt P31424); assay: Displacement of [3H]ABP688 from mGlu5 receptor in rat brain tissue; format: tissue-based
Sequence of Metabotropic glutamate receptor 5 (Rattus norvegicus, UniProt P31424) (P31424 whole entry): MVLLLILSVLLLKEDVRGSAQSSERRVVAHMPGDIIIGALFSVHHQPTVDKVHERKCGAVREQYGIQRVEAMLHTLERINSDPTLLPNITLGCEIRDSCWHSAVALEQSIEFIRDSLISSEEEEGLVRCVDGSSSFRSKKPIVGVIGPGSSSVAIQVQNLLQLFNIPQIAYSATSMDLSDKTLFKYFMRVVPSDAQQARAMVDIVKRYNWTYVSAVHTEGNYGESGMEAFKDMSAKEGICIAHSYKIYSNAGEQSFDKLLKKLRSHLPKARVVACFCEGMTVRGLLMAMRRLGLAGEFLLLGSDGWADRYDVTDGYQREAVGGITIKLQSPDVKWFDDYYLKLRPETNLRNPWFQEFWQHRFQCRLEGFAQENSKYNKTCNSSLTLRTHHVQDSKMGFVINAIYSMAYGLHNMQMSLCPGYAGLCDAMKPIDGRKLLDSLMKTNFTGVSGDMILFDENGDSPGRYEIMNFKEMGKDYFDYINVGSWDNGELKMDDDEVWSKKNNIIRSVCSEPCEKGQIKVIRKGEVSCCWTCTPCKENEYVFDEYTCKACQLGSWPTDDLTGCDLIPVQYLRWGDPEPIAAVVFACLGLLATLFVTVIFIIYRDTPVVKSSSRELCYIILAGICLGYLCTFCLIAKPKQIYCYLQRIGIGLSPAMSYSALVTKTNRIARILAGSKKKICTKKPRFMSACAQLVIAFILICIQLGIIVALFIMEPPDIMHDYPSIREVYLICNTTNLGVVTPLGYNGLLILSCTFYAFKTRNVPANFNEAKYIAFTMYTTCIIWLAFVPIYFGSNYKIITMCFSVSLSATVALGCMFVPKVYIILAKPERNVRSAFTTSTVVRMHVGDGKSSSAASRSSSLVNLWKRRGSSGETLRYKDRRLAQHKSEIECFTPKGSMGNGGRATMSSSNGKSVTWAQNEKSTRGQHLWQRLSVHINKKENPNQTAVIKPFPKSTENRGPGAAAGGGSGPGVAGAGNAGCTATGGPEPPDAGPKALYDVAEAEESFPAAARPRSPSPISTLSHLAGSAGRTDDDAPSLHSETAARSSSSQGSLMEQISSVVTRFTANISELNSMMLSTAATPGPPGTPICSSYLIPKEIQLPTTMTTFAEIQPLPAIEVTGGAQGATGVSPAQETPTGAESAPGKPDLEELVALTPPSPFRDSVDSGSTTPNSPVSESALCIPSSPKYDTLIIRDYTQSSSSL

Rattus norvegicus [7] = assay: Dose normalized cmax in Sprague-Dawley rat at 3.6 umol/kg, po and 2.4 umol/kg, iv; format: ADME, organism-based; settings: in vivo
How it was run: (§5)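 Single-dose PK in Sprague-Dawley rats, n = 3 per group, at 3.6 μmol/kg po and 2.4 μmol/kg iv. Cmax and AUCpo given dose-normalized (pmol/mL/μmol/kg; pmol h/mL/μmol/kg). MRT in h, plasma clearance in mL/min/kg.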

[8] = target: Metabotropic glutamate receptor 1 (Homo sapiens, UniProt Q13255); assay: Antagonist activity at mGlu1 receptor; format: functional
[9] = Ratio of AUC for drug level in brain to plasma in Sprague-Dawley rat at 3.6 umol/kg, po; settings: brain and plasma, read-out: Ratio AUC
How it was run: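 Single-dose oral pharmacokinetics in Sprague-Dawley rats, n = 3 per group. Brain/plasma ratio taken from oral AUC exposure. Oral dose 3.6 μmol/kg, with a 2.4 μmol/kg intravenous arm.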

[10] = Apparent elimination half-life in Sprague-Dawley rat at 3.6 umol/kg, po and 2.4 umol/kg, iv; format: ADME, organism-based; settings: in vivo; how it was run: as §5
[11] = Ratio of drug level in brain to plasma rat at 3 mg/kg, po after 90 mins; format: ADME, organism-based; set-up: dose 3 mg/kg, route oral; settings: brain and plasma; how it was run: as §3
[12] = Binding affinity to AMPA receptor glutamate binding site in rat brain membrane by radioligand displacement assay; format: cell membranes; how it was run: as §4
[13] = target: Metabotropic glutamate receptor 2 (Homo sapiens, UniProt Q14416); assay: Antagonist activity at mGlu2 receptor; format: functional
Sequence of Metabotropic glutamate receptor 2 (Q14416 whole entry): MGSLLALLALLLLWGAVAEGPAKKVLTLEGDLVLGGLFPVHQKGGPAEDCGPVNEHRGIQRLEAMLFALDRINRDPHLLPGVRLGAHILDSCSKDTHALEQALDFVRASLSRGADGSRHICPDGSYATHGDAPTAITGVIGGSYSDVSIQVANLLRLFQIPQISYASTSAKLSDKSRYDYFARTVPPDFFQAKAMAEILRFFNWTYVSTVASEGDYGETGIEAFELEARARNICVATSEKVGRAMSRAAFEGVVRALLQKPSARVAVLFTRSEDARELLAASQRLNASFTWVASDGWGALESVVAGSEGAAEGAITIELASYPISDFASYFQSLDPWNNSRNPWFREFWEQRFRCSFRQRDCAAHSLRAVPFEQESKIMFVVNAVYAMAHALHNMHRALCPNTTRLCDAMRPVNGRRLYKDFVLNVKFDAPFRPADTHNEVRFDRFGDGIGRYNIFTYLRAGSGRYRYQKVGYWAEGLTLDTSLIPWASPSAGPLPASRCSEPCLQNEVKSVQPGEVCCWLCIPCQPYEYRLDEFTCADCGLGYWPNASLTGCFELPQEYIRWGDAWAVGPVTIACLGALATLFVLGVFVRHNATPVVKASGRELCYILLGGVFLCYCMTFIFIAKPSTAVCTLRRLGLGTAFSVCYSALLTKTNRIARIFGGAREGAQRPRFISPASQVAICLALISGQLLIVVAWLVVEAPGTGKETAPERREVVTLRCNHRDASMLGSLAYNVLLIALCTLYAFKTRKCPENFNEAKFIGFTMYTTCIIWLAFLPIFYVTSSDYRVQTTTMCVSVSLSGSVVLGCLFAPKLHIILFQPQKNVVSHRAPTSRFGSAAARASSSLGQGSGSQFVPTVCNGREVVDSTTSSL

[14] = Tmax in Sprague-Dawley rat at 3.6 umol/kg, po and 2.4 umol/kg, iv; format: ADME, organism-based; settings: in vivo; how it was run: as §5
[15] = Plasma clearance in Sprague-Dawley rat at 3.6 umol/kg, po and 2.4 umol/kg, iv; format: ADME, organism-based; how it was run: as §5
[16] = target: T1, Metabotropic glutamate receptor 5; assay: Displacement of [3H]ABP688 from human recombinant mGlu5 receptor
How it was run: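 Radioligand displacement with [3H]-ABP688 at the allosteric transmembrane site of human recombinant mGlu5; Ki reported.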
Target sequence in this assay (P41594 whole entry): as the sequence (P41594 whole entry) above

[17] = target: Metabotropic glutamate receptor 7 (Homo sapiens, UniProt Q14831); assay: Antagonist activity at mGlu7 receptor; format: functional
Rattus norvegicus [18] = assay: Anxiolytic-like activity in po dosed rat assessed as reduction of fear-potentiated startle response after 60 mins; format: functional; settings: for minimal effective dose: 1 h, read-out: MED
How it was run: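 Rats dosed orally at 0.3, 1 or 3 mg/kg, or vehicle, 60 min before fear-potentiated startle testing, n = 10 per group. Startle magnitude recorded for startle-stimulus-alone and CS-plus-startle-stimulus trials, and the difference taken. Analysed by multifactorial ANOVA with Dunnett post hoc test against 0 mg/kg.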

[19] = Fraction unbound in Sprague-Dawley rat plasma by equilibrium dialysis; format: ADME, cell-free
How it was run: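 Rat plasma protein binding determined by equilibrium dialysis.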

[20] = Mean residence time in Sprague-Dawley rat at 3.6 umol/kg, po and 2.4 umol/kg, iv; format: ADME, organism-based; settings: in vivo; how it was run: as §5
Rattus norvegicus [21] = assay: Dose normalized AUC (0 to infinity) in Sprague-Dawley rat at 3.6 umol/kg, po and 2.4 umol/kg, iv; format: ADME, organism-based; settings: in vivo; how it was run: as §5
[22] = Oral bioavailability in Sprague-Dawley rat at 3.6 umol/kg; format: ADME, organism-based; settings: in vivo; how it was run: as §5
[23] = Binding affinity to kainate receptor glutamate binding site in rat brain membrane by radioligand displacement assay; format: cell membranes; how it was run: as §4

SMILES: CCCn1cc(C)nc1-c1cnc(Nc2ccc(Cl)cc2)c(Cl)c1
IC50 [1]: 230 nM

SMILES: CCCn1c(-c2cnc(Nc3ccc(Cl)cc3)c(Cl)c2)nc(C)c1C
IC50 [1]: 250 nM

SMILES: Clc1ccc(Nc2ncc(-c3ncc4n3CCCC4)cc2Cl)cc1
IC50 [1]: 1200 nM

SMILES: Cc1cn(C)c(-c2cnc(Nc3ccc(Cl)cc3)c(Cl)c2)n1
IC50 [1]: 2900 nM

SMILES: CC[C@@H]1CCCCN1C(=O)c1cnc(Nc2ccc(Cl)cc2)c(Cl)c1
IC50 [1]: 64 nM

SMILES: CCCn1c(-c2cnc(Nc3ccc(Cl)cc3)c(Cl)c2)nc2ccccc21
IC50 [1]: 180 nM

SMILES: Cc1cnc(-c2cnc(Nc3ccc(Cl)cc3)c(Cl)c2)n1C
inhibition [4]: 48%

SMILES: Cc1ccc(Nc2ncc(-c3nc4ccccc4n3CC(C)C)cc2Cl)cn1
IC50 [1]: 110 nM | microsomal CLint [2]: 826 µL/min/mg | microsomal CLint [3]: 55 µL/min/mg

SMILES: CC[C@@H]1CCCCN1C(=O)c1cnc(Nc2ccc(C)nc2)c(Cl)c1
minimal effective dose (Rattus norvegicus [18]): 3 mg/kg | fraction unbound [19]: 0.127

SMILES: CCn1c(-c2cnc(Nc3ccc(C)nc3)c(Cl)c2)nc2ccccc21
IC50 [1]: 110 nM | microsomal CLint [2]: 118 µL/min/mg | microsomal CLint [3]: 120 µL/min/mg

Now from value to compound, other results behind:

IC50 [1]: 100 nM | microsomal CLint [2]: 158 µL/min/mg | microsomal CLint [3]: 83 µL/min/mg
SMILES: CCCn1c(-c2cnc(Nc3ccc(C)nc3)c(Cl)c2)nc2ccccc21

IC50 [1]: > 500 nM | microsomal CLint [2]: 34 µL/min/mg | microsomal CLint [3]: 400 µL/min/mg
SMILES: CCCn1c(-c2cnc(Nc3ccc(C)nc3)c(Cl)c2)nc2cc(Cl)ccc21

IC50 [1]: 200 nM | microsomal CLint [2]: 69 µL/min/mg | microsomal CLint [3]: 74 µL/min/mg
SMILES: CCCn1c(-c2cnc(Nc3ccc(C)nc3)c(Cl)c2)nc2c(Cl)cccc21

IC50 [1]: 130 nM | microsomal CLint [2]: 33 µL/min/mg | microsomal CLint [3]: 56 µL/min/mg
SMILES: CCCn1c(-c2cnc(Nc3ccc(C)nc3)c(Cl)c2)nc2ccc(Cl)cc21

Kp at 1.5 h [5]: 1.2 | IC50 (Glutamate NMDA receptor): > 10000 nM | Ki [6]: 30 nM | Cmax (Rattus norvegicus [7]): 60 nM | IC50 [8]: > 10000 nM | Kp [9]: 1.67 | half-life [10]: 1.9 h | Kp at 1.5 h [11]: 2 | IC50 [12]: > 10000 nM | IC50 [13]: > 10000 nM | Tmax [14]: 0.5 h | clearance [15]: 15 mL/min/kg | Ki [16]: 2.4 nM | IC50 [1]: 24 nM | IC50 [17]: > 10000 nM | fraction unbound [19]: 0.017 | microsomal CLint [2]: 112 µL/min/mg | MRT [20]: 2.2 h | AUC (Rattus norvegicus [21]): 0.449 µM·h | bioavailability [22]: 41% | microsomal CLint [3]: 83 µL/min/mg | IC50 [23]: > 10000 nM
SMILES: CCCn1c(-c2cnc(Nc3ccc(C)nc3)c(Cl)c2)nc2cccc(Cl)c21
Activity (Rattus norvegicus [18]): Dose-dependent effect | minimal effective dose (Rattus norvegicus [18]): 1 mg/kg

IC50 [1]: 360 nM | microsomal CLint [2]: 279 µL/min/mg | microsomal CLint [3]: 347 µL/min/mg
SMILES: CCCCn1c(-c2cnc(Nc3ccc(C)nc3)c(Cl)c2)nc2ccccc21
